ChEMBL document CHEMBL1121925, “Isoxicam and related 4-hydroxy-N-isoxazolyl-2H-1,2-benzothiazine-3-carboxamide 1,1-dioxides. Potent nonsteroidal antiinflammatory agents” (1982)
Calls of active or inactive are those of the source. The calls are words filed in the database; no cut-off is given here.

Columns and labels:
Rattus norvegicus [1] = assay: Antiinflammatory activity was assessed in carrageenan-induced rat paw edema(CIRPE) test after po administration; Inactive at 100 mg/kg; assay type: functional, organism-based; design: dose 100 mg/kg
Outline: (§1)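 Male Charles-River rats, groups of 8–10; compound given orally as aqueous suspension, then 1 h later 0.05 mL of 1% carrageenin in 0.9% saline injected into plantar left hind paw. Injected and uninjected paw volumes measured 3 h later by mercury displacement to the lateral malleolus mark; difference compared statistically between treated and control groups at oral screening dose.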

Rattus norvegicus [2] = assay: Antiinflammatory activity was assessed in carrageenan-induced rat paw edema(CIRPE) test after po administration; assay type: functional; details: read-out: MED; outline: as §1
Rattus norvegicus [3] = assay: Antiinflammatory activity was assessed in prophylactic adjuvant induced polyarthritis(AIP) test after po administration; assay type: functional; details: for minimal effective dose: Rattus norvegicus, po, read-out: MED
Outline: (§2)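 Male Charles-River-Lewis rats (150 ± 10 g), groups of 10. Day 1: heat-killed Mycobacterium butyricum in light mineral oil (250 μg/0.05 mL) injected into left hind paw. Dosing on days 1–20; sacrifice day 21, hind paw weights recorded; change taken as difference between day 1 and day 21.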

Rattus norvegicus [4] = assay: Antiinflammatory activity was assessed in therapeutic adjuvant induced polyarthritis(AIP) test after po administration; assay type: functional; details: read-out: MED
Outline: (§3)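 Male Charles-River-Lewis rats (150 ± 10 g) injected day 1 in left hind paw with heat-killed Mycobacterium butyricum in mineral oil (250 μg/0.05 mL). Day 14, only responders (lesions in both hind paws) randomized into groups of 10, treated days 14–27, sacrificed day 28; hind paw weight change from day 14 to day 28.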

Rattus norvegicus [5] = assay: Antiinflammatory activity was assessed in prophylactic adjuvant induced polyarthritis(AIP) test after po administration.; assay type: functional; details: read-out: MED; outline: as §2
Rattus norvegicus [6] = assay: Antiinflammatory activity was assessed in therapeutic adjuvant induced polyarthritis(AIP) test after po administration.; assay type: functional; details: read-out: MED; outline: as §3

Row | Compound | MED (Rattus norvegicus [1]) | minimal effective dose (Rattus norvegicus [2]) [mg/kg] | other results
1 | Cc1cc(NC(=O)CC(=O)c2ccccc2S(=O)(=O)N(C)C)no1 | inactive |  | 
2 | CCCCC1C(=O)N(c2ccccc2)N(c2ccccc2)C1=O [PHENYLBUTAZONE] |  | 37.5 | MED (Rattus norvegicus [3]): 1.56 mg/kg; minimal effective dose (Rattus norvegicus [3]): 1.56 mg/kg
3 | Cc1cc(NC(=O)C2=C(O)c3ccccc3S(=O)(=O)N2C)no1 [ISOXICAM] |  | 12.5 | minimal effective dose (Rattus norvegicus [4]): 1.56 mg/kg; minimal effective dose (Rattus norvegicus [3]): 1.56 mg/kg
4 | CC(=O)Cc1noc(C2=C(O)c3ccccc3S(=O)(=O)N2)n1 | inactive |  | 
5 | CC(=O)Oc1ccccc1C(=O)O [ASPIRIN] |  | 100 | 
6 | Cc1cc(NC(=O)CNS(=O)(=O)c2ccccc2C(=O)O)no1 | inactive |  | 
7 | CC(=O)Cc1noc(C2=C(O)c3ccccc3S(=O)(=O)N2C)n1 | inactive |  | 
8 | COc1ccc2c(c1)c(CC(=O)O)c(C)n2C(=O)c1ccc(Cl)cc1 [INDOMETHACIN] |  | 0.37 | minimal effective dose (Rattus norvegicus [5]): 0.39 mg/kg; minimal effective dose (Rattus norvegicus [6]): 0.39 mg/kg
